The nature of assay [1]: S. cerevisiae growth inhibition in permissive medium (OD615), pilot counter-assay for S. cerevisiae lifespan shortening project, permissive growth control (AID 705;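 active means growth inhibition above 25% in both replicates, a cutoff set 3 SD above the mean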). As to conditions: OD615, 24 h, at 10 µM, active compounds read high. In short, it runs like this:
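System: Engineered DeaD yeast | Buffer or medium: SC raffinose/galactose permissive medium | Doses: 10 µM single dose, 0.25% DMSO | Times: 24 h exposure, 30 °C | Measured by: OD615 turbidity read | Read-out: Yeast growth inhibition indicated by reduced 24 h OD615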

The nature of assay [2]: S. cerevisiae growth inhibition in restrictive medium, OD615, pilot screen, restrictive growth control, yeast lifespan reduction project (AID 706;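 active means growth inhibition above a set limit, 3 SD over mean compound inhibition, in both replicates, cut at about 43% in these data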;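 further: modified DeaD lifespan yeast strain shifted to restrictive glucose medium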). As to conditions: OD615, 48 h, at 10 µM, active compounds read high. In short, it runs like this: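 Assay system: engineered S. cerevisiae DeaD strain; Buffer or medium: CSMM-D glucose medium; Dosing: 10 µM compound, 0.25% DMSO; Times: cell pre-growth 4 h, compound exposure 48 h, 30 °C; Detection: absorbance (optical density) measured at 615 nm.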

Assay [3] can be described thus: doxorubicin toxicity protection in MRP-1 cells – H69AR cells, CellTiter-Glo, duplicate, MRP-1 activator project, pilot screen (AID 807;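 active means viability increase at or above a cutoff of the median across tested compounds plus 3 SD, cut at about 8.5% in these data, passing the limit was not always enough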;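 further: compound pretreatment 18-22 h then 72 h combined with doxorubicin; 0% = doxorubicin alone and 100% = vehicle without doxorubicin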). Conditions: H69AR viability with doxorubicin, CellTiter-Glo luminescence; at 10 µM; active compounds read high. (ATP-based viability assays read luminescence as a measure of living cells.)
A short description of assay [4]: viability of HCT116 without oncogenic beta-catenin – human colon tumor cells, pilot screen (AID 823;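 active means cell viability at or below a set limit in both duplicate runs, the limit being the all-compound median minus 4 SD, cut at about 23% in these data, passing the limit was not always enough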;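 further: 0% = wells killed by 20 µM Hyamine and 100% = untreated DMSO cell wells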). As to conditions: HCT116 beta-catenin knockout viability, CellTiter-Glo, 60 h; at 10 µM; active compounds read low.
A short description of assay [5]: viability of PTEN-null HCT116 cells – cell-based, HCT116 clonal line, CellTiter-Glo, pilot screen (AID 824;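 active means viability at or below 27.92% in each of two runs, the all-compound median minus 4 SD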;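 further: 0% = 20 µM Hyamine control and 100% = vehicle cell control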). Conditions: HCT116 PTEN-deleted viability, 60 h, at 10 µM, active compounds read low.
Assay [6] can be described thus: RAM pathway blockade in budding yeast – dse1pr::URA3 reporter, 5-FOA selection, pilot screen (AID 869).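 Further: 0% = DMSO wells with no growth and 100% = 10 µM 1-NA-PP1 with full growth; RAM network block rescues cells from 5-FOA so hits raise OD615 growth.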 Conditions: S. cerevisiae dse1pr::URA3 5-FOA growth, OD615, 2 d; at 10 µM; active compounds read high; strain carries analog-sensitive mutant Cbk1 kinase.
Assay [7] can be described thus: RAM signaling pathway blockade in yeast – S. cerevisiae, Pdr1DBD-CYC8 efflux-inhibited sensitized strain, primary screen (AID 1298;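 active means RAM network inhibition above 8.4% in each of two replicates, 3 SD over the compound average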;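 further: 0% = DMSO untreated cells without growth and 100% = 10 µM 1-NA-PP1 full growth; higher means more yeast growth rescued from 5-FOA killing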). Conditions: S. cerevisiae cbk1-as DSE1-URA3 strain, 5-FOA growth OD615, 2 d; at 50 µM; active compounds read high.

Values without a mark were called inactive. Records with an inconclusive call do not appear. The source made the active and inactive calls.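 How the source made its calls, unless noted: active means inhibition over a set limit, the all-compound mean plus 3 SD, in both replicate runs; inconclusive means over that limit in just one replicate run; inactive means at or under that limit in both runs.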

On to `CCC1CCCCN1C(=O)c1cc2cc(Br)ccc2oc1=O` (stereo not drawn), for which the growth inhibition in assay [1] is -9.03%; in assay [2] it was -15.9%. Besides, the viability increase in assay [3] was -2.87%. Also, the viability (usually a read-out of living cells in per cent, often relative to untreated cells) in assay [4] was 106%; in assay [5], 94.8%. Also, the inhibition – broadly, the relative decrease from the control value, in per cent – in assay [6] is 0.68%. The RAM network inhibition in assay [7] is 2.89%.

For the compound `COc1ccc(C2c3c(oc4ccc(F)cc4c3=O)C(=O)N2CCN2CCOCC2)cc1OC` (stereo not drawn), the growth inhibition in assay [1] is -0.77%; in assay [2] it was 4.3%. In assay [3], the viability increase is -1.12%. Also, the viability in assay [4] was 107%; in assay [5] it was 108%. Moreover, the inhibition in assay [6] is 0.315%. Besides, the RAM network inhibition in assay [7] was 2.7%.

Turning to `O=C(O)c1cc(Cl)c(Cl)cc1C(=O)N1CCOCC1`, the growth inhibition is -26.1% in assay [1] and -13.7% in assay [2]. Further, the viability increase in assay [3] is -0.17%. Moreover, the viability in assay [4] was 94%; in assay [5], 89.5%. The inhibition in assay [6] is 1.38%. In addition, the RAM network inhibition in assay [7] was 1.67%.

On to `COc1c(C)cc(Br)cc1C(=O)Nc1cccc(-c2nc3ncccc3o2)c1`, for which the growth inhibition in assay [1] was -0.485%; in assay [2], 15%. Besides, the viability increase in assay [3] is -4.84%. For the same compound, the viability was 55.6% in assay [4] and 46.5% in assay [5]. Also, the inhibition in assay [6] was 2.24%. The RAM network inhibition in assay [7] was 7.82%.

`O=C(Nc1ccccc1Oc1ccccc1)C1CC1`: the growth inhibition was -13.6% in assay [1] and 3.26% in assay [2]. The viability increase in assay [3] is -2.26%. The viability was 89.5% in assay [4] and 93.1% in assay [5]. Also, in assay [6], the inhibition is 0.595%. Further, the RAM network inhibition in assay [7] was 3.21%.

As to `Nc1nc(Nc2cccc(F)c2)nc2ccccc12`, the growth inhibition in assay [1] was -11.6%; in assay [2], -30.8%. Besides, the viability increase in assay [3] was -5.76%. Also, the viability is 70.3% in assay [4] and 67.6% in assay [5]. Also, the inhibition in assay [6] was 1.88%. For the same compound, in assay [7], the RAM network inhibition is 4.92%.

`Cn1c(Cn2c(=O)sc3ccccc32)nnc1SCC(=O)N1CCCCCC1`: the growth inhibition in assay [1] was -15%; in assay [2], -23.5%. Further, the viability increase in assay [3] was -0.71%. The viability in assay [4] was 102%; in assay [5], 95.2%. Also, the inhibition in assay [6] was 2.58%. The RAM network inhibition in assay [7] is 1.04%.

As for `COCC(=O)NCc1nc2ccccc2n1Cc1ccccc1F`, the growth inhibition in assay [1] was -7.99%; in assay [2], -15.2%. For the same compound, the viability increase in assay [3] is -1.11%. In addition, the viability is 98.2% in assay [4] and 99.2% in assay [5]. Further, the inhibition in assay [6] was 1.59%. Moreover, the RAM network inhibition in assay [7] was 0.88%.

Regarding `CN(C)Cc1cc(C(C)(C)C)c(O)c(C(C)(C)C)c1`, the growth inhibition in assay [1] was -3.78%; in assay [2] it was -4.33%. The viability increase in assay [3] was -2.61%. Also, the viability in assay [4] was 97.2%; in assay [5] it was 101%. In addition, the inhibition in assay [6] was 0.92%. Besides, in assay [7], the RAM network inhibition is 5.72%.

`CCOC(=O)CNC(=O)c1cn(CC(C)C)c(=O)c2cc(OC)c(OC)cc12`: the growth inhibition in assay [1] was -5.46%; in assay [2], -6.08%. For the same compound, in assay [3], the viability increase was -1.77%. In addition, the figures for the viability in assay [4] and in assay [5] were 105% and 101%, respectively. In addition, the inhibition in assay [6] is -0.375%. The RAM network inhibition in assay [7] was 4.17%.

Take `CCCCOC(=O)c1ccc(NC(=O)CSCc2n[nH]c(=O)[nH]2)cc1`: the growth inhibition is -1.44% in assay [1] and -3.24% in assay [2]. Also, the viability increase in assay [3] was 0.11%. For the same compound, the results for the viability in assay [4] and in assay [5] were 98.3% and 102%, respectively. Moreover, in assay [6], the inhibition is 0.475%. The RAM network inhibition in assay [7] is 1.48%.

Take `O=C(C1CCN(S(=O)(=O)c2cccc3cccnc23)CC1)N1CCN(c2ccc(Cl)cc2)CC1`: the growth inhibition in assay [1] is -3.56%; in assay [2], 0.215%. For the same compound, the viability increase in assay [3] is -1.23%. Further, the viability is 31.1% in assay [4] and 38.6% in assay [5]. For the same compound, in assay [6], the inhibition is 1.4%. In addition, in assay [7], the RAM network inhibition is 4.56%.

Consider `CN1CCN(C(=O)C2CCC(CNS(=O)(=O)c3cccc4cccnc34)CC2)CC1` (stereo not drawn), for which the growth inhibition was 4.4% in assay [1] and 2.39% in assay [2]. The viability increase in assay [3] is -0.86%. The viability in assay [4] was 99%; in assay [5], 100%. For the same compound, the inhibition in assay [6] was 1.58%. Besides, in assay [7], the RAM network inhibition is 0.46%.

`CCOC(=O)c1ccccc1NC(=O)Cn1cnc2c(nnn2-c2ccc(C)cc2)c1=O`: the growth inhibition in assay [1] is -7.68%; in assay [2], 4.12%. Besides, in assay [3], the viability increase is -4.32%. The viability was 97% in assay [4] and 88% in assay [5]. Moreover, the inhibition in assay [6] is 2.62%. Moreover, the RAM network inhibition in assay [7] was 3.5%.

In the case of `COCCn1c(SCC(=O)Nc2cc(Cl)ccc2OC)nc2c(c1=O)SC(C)C2` (stereo not drawn), the growth inhibition in assay [1] is 1.23%; in assay [2], 0.95%. Further, in assay [3], the viability increase is -6.28%. In addition, the viability in assay [4] was 83.3%; in assay [5], 78%. Besides, in assay [6], the inhibition is 2.55%. In assay [7], the RAM network inhibition was -0.36%.

Turning to `COCCn1c(=O)[nH]c2cc(C(=O)NC3CCCCCC3)ccc2c1=O`, the growth inhibition in assay [1] is -17.4%; in assay [2], -10.9%. The viability increase in assay [3] was -3.33%. For the same compound, the viability in assay [4] is 93.7%; in assay [5], 87.6%. In addition, in assay [6], the inhibition was 6.66% (active). Further, in assay [7], the RAM network inhibition is 4.43%.

As for `Cc1ccccc1NC(=O)CCn1c(=O)oc2ccccc21`, the growth inhibition is -3.42% in assay [1] and -26.5% in assay [2]. Besides, in assay [3], the viability increase was -1.87%. Also, the viability was 101% in assay [4] and 91.3% in assay [5]. Besides, the inhibition in assay [6] was 1.54%. Further, the RAM network inhibition in assay [7] was 3.96%.

For the compound `CC(=O)c1c(C)nn(C(=O)c2cccs2)c1C`, the growth inhibition in assay [1] was 1.07%; in assay [2], 5.09%. For the same compound, the viability increase in assay [3] was -0.49%. For the same compound, the viability in assay [4] is 91%; in assay [5], 106%. Besides, the inhibition in assay [6] is 1.89%. Besides, the RAM network inhibition in assay [7] is -0.62%.

Regarding `Cc1ccc(OCCCN(C)C)c(Br)c1`, the growth inhibition in assay [1] is -0.99%; in assay [2], -6.73%. The viability increase in assay [3] is -1.22%. For the same compound, the results for the viability in assay [4] and in assay [5] were 89.1% and 87.7%, respectively. Also, the inhibition in assay [6] is 1.03%. Further, the RAM network inhibition in assay [7] is 2.05%.

Turning to `N#Cc1c(NC(=O)c2cc(C3CC3)on2)sc2c1CCC2`, the growth inhibition in assay [1] was -1.24%; in assay [2] it was 5.11%. The viability increase in assay [3] was -5.36%. For the same compound, the viability in assay [4] is 38.9%; in assay [5], 34.1%. Moreover, in assay [6], the inhibition is 3.44%. For the same compound, the RAM network inhibition in assay [7] is -1.72%.

Regarding `CCCCC(CC)C(=O)NCCc1ccc(S(N)(=O)=O)cc1` (stereo not drawn), the growth inhibition in assay [1] is -2.48%; in assay [2], -4.13%. For the same compound, the viability increase in assay [3] is -0.52%. In addition, the viability was 93.2% in assay [4] and 97.9% in assay [5]. Also, the inhibition in assay [6] was 1%. The RAM network inhibition in assay [7] is -0.82%.

`Cc1ccc(-c2nc3cnccn3c2Nc2ccccc2)o1`: the growth inhibition in assay [1] is 0.205%; in assay [2] it was 14.9%. In addition, the viability increase in assay [3] was -0.77%. For the same compound, the viability is 91.2% in assay [4] and 84.3% in assay [5]. Moreover, in assay [6], the inhibition was 0.995%. Moreover, the RAM network inhibition in assay [7] was 1.9%.

For `COc1cccc(-c2nn(C)c3sc(C(=O)N4CCOCC4)cc23)c1`, the growth inhibition in assay [1] was 6.62%; in assay [2], 9.91%. The viability increase in assay [3] was -2.47%. The viability in assay [4] was 97.5%; in assay [5], 94.9%. Besides, the inhibition in assay [6] is 1.45%. The RAM network inhibition in assay [7] was 5.9%.

Consider `COc1ccc(C)cc1S(=O)(=O)N1CCN(S(=O)(=O)c2cc(C)ccc2OC)C(C)C1` (stereo not drawn), for which the growth inhibition was -8.75% in assay [1] and -8.42% in assay [2]. The viability increase in assay [3] is -3.35%. Besides, the figures for the viability in assay [4] and in assay [5] were 88.7% and 85.6%, respectively. The inhibition in assay [6] is 2.99%. Further, the RAM network inhibition in assay [7] is 2.61%.

(Values after PubChem BioAssay.)
